High-throughput results as filed in PubChem.
PG9 binder: small molecules binding HIV-1 gp120 antibody PG9 | actives 0.43% (n = 360,000) | TR-FRET gp120-PG9 antibody binding | inhibition, % at 6.7 µM | AID 624416; in the data active = inhibition above about 8.5%
NR2E3 ag-1: activates human NR2E3 receptor; CHO-S Gal4-NCOR/VP16-NR2E3 two-hybrid, luciferase; inhibition of corepressor binding, % at 3.98 µM; actives 0.35% (n = 360,000);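 active = inhibition above the mean of all tested compounds plus 3 SD, cut at about 70% in these data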;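 also: higher means lower luciferase signal from less NR2E3 corepressor binding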
NR2E3 ag-2: NR2E3 (human) agonism. Q9Y5X4. GST-NR2E3/biotin-RetCOR TR-FRET, 1536-well. AID 2300. inhibition of corepressor binding, % at 4.78 µM. actives 0.12% (n = 320,000);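 active = percent inhibition above the cutoff of mean plus 3 SD of all tested compounds, set per screening campaign, cut at about 20% in these data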
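Material – GST-tagged NR2E3 plus biotinylated RetCOR corepressor · Quantity – NR2E3 fusion 1.35 nM · Times – 5 h incubation at 4 °C · Medium – pH 7.5 Tris-based buffer · Technique – TR-FRET, Eu(K)-anti-GST donor, streptavidin-D2 acceptor, ex 340, em 617/671 nm · Benchmarks – high control biotin, low control 0.6% DMSO · Format – 1536-well plates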
Rev-erbA mod: Rev-erb alpha (human) modulation. activity, % at 10 µM. Rev-erbα–FITC-DNA binding, fluorescence polarization, 90 min. AID 1259318. P20393. actives 0.79% (n = 370,000);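 active = activity above about 14%, limit read from the data; passing the limit was not always enough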
Target sequence (P20393 whole entry, looked up): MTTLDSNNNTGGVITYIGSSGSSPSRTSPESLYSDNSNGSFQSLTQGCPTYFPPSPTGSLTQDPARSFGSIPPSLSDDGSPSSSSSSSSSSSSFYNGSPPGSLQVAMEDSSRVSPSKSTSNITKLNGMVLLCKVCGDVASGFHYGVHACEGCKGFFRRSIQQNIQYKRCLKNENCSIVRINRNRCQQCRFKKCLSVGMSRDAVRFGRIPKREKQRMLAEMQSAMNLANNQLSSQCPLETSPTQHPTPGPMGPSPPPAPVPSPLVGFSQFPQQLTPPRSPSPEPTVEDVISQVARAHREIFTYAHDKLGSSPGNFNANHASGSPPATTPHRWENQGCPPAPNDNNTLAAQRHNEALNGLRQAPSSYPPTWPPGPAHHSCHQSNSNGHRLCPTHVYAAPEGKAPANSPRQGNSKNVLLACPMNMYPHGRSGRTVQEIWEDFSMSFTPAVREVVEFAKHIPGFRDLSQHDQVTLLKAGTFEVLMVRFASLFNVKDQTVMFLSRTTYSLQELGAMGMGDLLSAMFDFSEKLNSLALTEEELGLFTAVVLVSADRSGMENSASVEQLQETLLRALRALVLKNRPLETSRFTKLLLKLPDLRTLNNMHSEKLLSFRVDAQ
PG9 binder conf: PG9 antibody binding, confirmed; TR-FRET PG9 antibody binding, biochemical; shares compounds with PG9 binder; inhibition, % at 6.7 µM; actives 90% (n = 1,500); in the data active = inhibition above about 9%
PGV04 counter: counter-screen for PG9 binders: binding control antibody PGV04. shares compounds with PG9 binder. TR-FRET PGV04 antibody-gp120 binding, biochemical. inhibition, % at 6.7 µM. actives 95% (n = 1,500). AID 651604; in the data active = inhibition above about 9.5%
PG9 binder DR: small molecules binding HIV-1 gp120 antibody PG9; TR-FRET PG9 antibody-gp120 binding inhibition; AID 651848; 95 tested, under 10 active; IC50, µM; shares compounds with PG9 binder; in the data active = IC50 below about 10 µM
PGV04 DR counter: counter-screen for PG9 binders: binding to control antibody PGV04. actives 20% (n = 95). shares compounds with PG9 binder. AID 651937. IC50, µM. TR-FRET binding to control antibody PGV04
PG126 binding DR: counter-screen for PG9 binders: binding to control antibody PG126 | IC50, µM | shares compounds with PG9 binder | TR-FRET binding to antibody PG126, counterscreen | actives 20% (n = 95)
Hits are given with their value; - = inactive; . = no result shown. This is a sample that favours compounds with a hit; in the whole collection about 1.4% have one here. Rule as the data show it, unless noted: active = IC50 below about 9 µM; inactive = the rest.

SMILES	PG9 binder	NR2E3 ag-1	NR2E3 ag-2	Rev-erbA mod	PG9 binder conf	PGV04 counter	others
Nc1[nH]c2cc(Cl)ccc2c1C(=O)NCCc1ccc(Cl)cc1	.	.	.	-	.	.
O=S(=O)(O)CC(S)CS (stereo unspecified)	.	.	.	-	.	.
O=C(Nc1ccc(F)cc1)c1cc(-c2ccccn2)nc2c(Cl)cccc12	18	-	-	-	33	69
CCCNC(=O)N1[C@@H](CO)[C@H](c2ccc(C3=CCCC3)cc2)[C@@H]1CN(CC)S(=O)(=O)c1ccccc1[N+](=O)[O-]	.	.	.	-	.	.
CC(Cl)C(=O)N1CCC(C(=O)NC2CCCc3ccccc32)CC1 (stereo unspecified)	.	.	.	-	.	.
O=C(C1=C(O)C(=O)N(Cc2cccnc2)C1c1cccc(Oc2ccccc2)c1)c1ccco1 (stereo unspecified)	13	-	.	-	19	28
Nc1[nH]c(C(=O)c2ccccc2)c(-c2cccc3ccccc23)c1C(=O)NC1CCCCC1	-	.	.	-	.	.
COc1ccc(C(=O)CSc2nnc(-c3ccccn3)n2-c2ccccc2)cc1	.	.	.	-	.	.
COc1ccc(Br)cc1-c1nc(CCl)cs1	10.3	-	-	-	15.8	20.1
COc1ccc(NC(=O)CSc2nc(C)c3c(c2C#N)CCCC3)cc1	-	-	-	-	.	.
COc1ccc2c(Cl)c(C(N)=O)sc2c1	18.0	-	-	-	25.6	35.1
COc1ccc2cc(Br)ccc2c1CC(=O)NC(C)(C)C	13	-	-	-	21	25
O=C(NCCC1CCCCN1S(=O)(=O)c1ccc(F)cc1)C(=O)Nc1ccccc1F (stereo unspecified)	10.1	-	-	-	-	-
CCOC(=O)[C@@]12CN(C(=O)OC(C)(C)C)CC=C1N(Cc1ccc(OC)cc1)C(=O)[C@H]2CC(=O)NCC1CCCCC1	.	.	.	-	.	.
CS(=O)(=O)c1ccc2nc(NC(=O)Nc3ccccc3F)sc2c1	33	-	-	-	27	46
CCCCNC(=O)Cc1c(OC)ccc2cc(Br)ccc12	8.6	-	-	-	17	21
CCOC(=O)[C@@]12CCCC3=C1N(CCC3)C(=O)[C@H]2CC(=O)NCc1ccccc1	.	.	.	-	.	.
C[C@H](O)[C@@H]1CN2CCc3c([nH]c4cccc(-c5ccccc5)c34)[C@@H]2C[C@@H]1N(C)C(=O)C1CCCCC1	.	.	.	-	.	.
Cc1c(Br)c(O)c(Br)c2sc(=O)oc12	18	-	-	-	11	21
Cn1c2ccccc2c(=O)c2cc(C#CC3(O)CCCCC3)ccc21	-	-	-	-	.	.
CC(=O)c1sc(C(C)(C)C)cc1NC(=O)c1ccccc1C(=O)O	48	-	-	-	57	65
N#Cc1c(-c2ccccc2)c(C#N)c2nc3ccccc3n2c1N	8.8	-	-	-	18	24
N#Cc1c(-c2ccccc2)nc(SCc2cccc(Cl)c2)[nH]c1=O	8.7	-	-	-	14	21
O=C(CCc1ccccc1)N[C@H]1[C@H](OC(=O)c2cccnc2)CCC[C@@]12C(=O)N(Cc1ccccc1)c1ccccc12	.	.	.	-	.	.
CCOC(=O)c1sc(NC(=O)CSc2nc3c(cc2C#N)CCCCCC3)c(C#N)c1C	-	-	-	-	.	.
SMILES	PG9 binder	NR2E3 ag-1	NR2E3 ag-2	Rev-erbA mod	PG9 binder conf	PGV04 counter	others
COc1c(F)c(F)c(C(=O)Nc2ccc(-c3nc4ccccc4[nH]3)cc2)c(F)c1F	-	-	-	-	.	.
CC(=O)N1C[C@@H](c2c[nH]c3ccccc23)C=C[C@H]1C(=O)NS(=O)(=O)c1ccc(C)cc1	.	.	.	-	.	.
COC(=O)C1(C)CN(S(=O)(=O)c2ccc(C)cc2)c2cc(OC)ccc2C1=O (stereo unspecified)	8.6	-	-	-	15.2	17.7
N#Cc1c2n(c3c(=O)n(CC(=O)c4ccc(Br)cc4)cnc13)CCCC2	-	-	-	-	.	.
N#CCC[C@@H]1CC[C@]2(CCCN(C(=O)c3ccc4ccccc4n3)C2)O1	.	.	.	-	.	.
CC(C)CN1C(=O)C[C@]2(C(=O)N(C)c3ccc(NC(=O)c4cc(F)ccc4F)cc32)C1c1ccccc1 (stereo partly specified)	.	.	.	-	.	.
CCc1nnc(NC(=O)Cc2ccc(OCc3c(C)noc3C)cc2)s1	19.4	-	-	-	18.7	41.7
Cc1ccc(-c2nsc(SCC(=O)NCc3ccc4c(c3)OCO4)n2)cc1	16	-	-	-	18	21
CCSc1nnc(NC(=O)c2csc(C)c2)s1	12.4	-	-	-	18.9	31.3
COc1cc(OC)cc(C(=O)NC2CCSC2=O)c1 (stereo unspecified)	15	-	-	-	-	39
COc1ccc(C(=O)/C=C2/Sc3cc4c(cc3N2C)OCO4)cc1	40.5	-	-	-	56.3	49.1	PG9 binder DR=-;PGV04 DR counter=2.42;PG126 binding DR=2.45
O=C(O)[C@H](O)[C@@H](O)[C@H](O)[C@H](O)CO	.	.	.	-	.	.
CCCOc1ccc(-c2nc(CSCC(=O)NC3CC3)c(C)o2)cc1	.	.	.	-	.	.
CCOc1ccc(C(=O)Nc2ccc(NC(=O)c3ccco3)c(Cl)c2)cc1Br	36.0	-	-	-	32.4	44.2
COCCn1c(=NC(=O)c2sc3ccccc3c2Cl)sc2cc(S(N)(=O)=O)ccc21	18.4	-	-	-	24.4	34.6
COC(=O)CCC(=O)NC(=S)Nc1sc(C)c(C)c1C(N)=O	36.5	-	-	-	33.3	42.5
CCn1cnc2sc(C(=O)Nc3ccccc3OC)c(C)c2c1=O	53.4	-	-	-	45.6	65.2
O=C1C(=O)N(Cc2cccnc2)C(c2ccccn2)/C1=C(/O)c1ccc(Br)cc1 (stereo unspecified)	11.4	-	-	-	18.0	22.7
c1ccc(OCCSc2nc3ccccc3[nH]2)cc1	-	-	-	-	.	.
O=C(c1cc(Br)cc(Br)c1)N1CCC(Oc2cccnc2)CC1	.	.	.	-	.	.
CSc1ccccc1C(=O)OCC(=O)N1CCCCCC1	-	-	.	-	.	.
C#CCNC(=O)C[C@@H]1C(=O)N2CCCC3=C2[C@@]1(C(=O)OCC)CCC3	.	.	.	-	.	.
O=C(Cn1cnc2c(OCc3ccccc3)ncnc21)NCc1ccc2[nH]ccc2c1	-	-	.	-	.	.
